Experimental data published in ChEMBL document CHEMBL1681633, “Design, synthesis, and in vitro characterization of novel hybrid peptidomimetic inhibitors of STAT3 protein” (Bioorg Med Chem, 2011).
Calls of active or inactive are those of the source. The rule behind the calls is not given here.

Columns and labels:
[1] = target: T1, Signal transducer and activator of transcription 3 (Mus musculus, UniProt P42227); assay: Inhibition of STAT3 dimerization in mouse NIH3T3 cells expressing v-Src assessed as disruption of STAT3-STAT3: DNA complexation in nucleus after 30 mins by electrophoretic mobility shift assay; assay type: cell-based
T1 sequence (P42227 whole entry): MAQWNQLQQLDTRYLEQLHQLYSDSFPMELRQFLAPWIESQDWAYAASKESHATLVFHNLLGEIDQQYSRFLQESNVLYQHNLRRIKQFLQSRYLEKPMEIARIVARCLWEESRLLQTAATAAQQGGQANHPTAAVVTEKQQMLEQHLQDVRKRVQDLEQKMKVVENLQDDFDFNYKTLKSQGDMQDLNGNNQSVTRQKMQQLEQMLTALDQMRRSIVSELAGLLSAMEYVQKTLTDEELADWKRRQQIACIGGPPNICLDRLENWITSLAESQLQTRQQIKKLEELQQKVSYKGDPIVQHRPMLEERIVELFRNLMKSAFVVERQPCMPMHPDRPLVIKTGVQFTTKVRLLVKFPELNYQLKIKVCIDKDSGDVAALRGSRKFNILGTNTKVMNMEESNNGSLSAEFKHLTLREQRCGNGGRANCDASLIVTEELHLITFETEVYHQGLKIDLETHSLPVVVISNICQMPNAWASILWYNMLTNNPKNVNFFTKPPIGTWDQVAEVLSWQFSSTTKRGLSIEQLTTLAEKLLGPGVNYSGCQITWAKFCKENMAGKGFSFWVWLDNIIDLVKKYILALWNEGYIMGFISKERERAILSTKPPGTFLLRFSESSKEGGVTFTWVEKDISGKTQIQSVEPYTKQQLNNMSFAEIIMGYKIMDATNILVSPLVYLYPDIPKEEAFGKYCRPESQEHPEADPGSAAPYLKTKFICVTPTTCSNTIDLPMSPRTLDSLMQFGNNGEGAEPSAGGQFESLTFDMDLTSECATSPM
In short: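 Nuclear extracts from NIH3T3/v-Src (constitutively active STAT3), equal total protein, pre-incubated 30 min at room temperature with increasing compound concentrations, then with radiolabelled hSIE probe; EMSA with densitometry quantification.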

[2] = target: T1, Signal transducer and activator of transcription 3; assay: Displacement of 5-carboxyfluorescein-GpYLPQTV-NH2 from mouse recombinant His-tagged STAT3-SH2 domain expressed in Escherichia coli BL21 (DE3) by fluorescence polarization assay
In short: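 His-tagged protein expressed in BL21(DE3), Ni-column purified. STAT3 150 nM incubated with serial inhibitor concentrations 60 min at 30 °C in 50 mM NaCl, 10 mM HEPES, 1 mM EDTA, 0.1% NP-40; 15 min equilibration at room temperature; 10 nM final probe added, 30 min room temperature, then FP read.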

[3] = target: Signal transducer and activator of transcription 3 (Mus musculus) (UniProt P42227); assay: Inhibition of STAT3 dimerization in v-Src transformed mouse NIH3T3 cells assessed as suppression of STAT3-DNA binding activity in nucleus at 100 uM after 6 hrs by electrophoretic mobility shift assay; assay type: cell-based
Signal transducer and activator of transcription 3 (Mus musculus), sequence (P42227 whole entry, the tested form may be a part): as the sequence (P42227 whole entry) above
In short: (§1)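 NIH3T3/v-Src cells treated with 100 μM compound for 6 or 24 h; nuclear extracts then tested for STAT3 DNA binding in vitro with radiolabelled hSIE probe by EMSA.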

[4] = target: Signal transducer and activator of transcription 3 (Mus musculus) (UniProt P42227); assay: Inhibition of STAT3 dimerization in v-Src transformed mouse NIH3T3 cells assessed as suppression of STAT3-DNA binding activity in nucleus at 100 uM after 24 hrs by electrophoretic mobility shift assay; assay type: cell-based; in short: as §1
[5] = target: T1, Signal transducer and activator of transcription 3; assay: Inhibition of mouse recombinant SH2 domain of His-tagged full-length STAT3 by surface plasmon resonance assay
In short: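 Purified STAT3 captured on a HisCap sensor chip by injecting 50 μg/ml protein; inhibitors at various concentrations in 1X PBS, 0.5% DMSO running buffer passed over chip; association and dissociation rate constants recorded, their ratio taken as KD.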

[6] = target: T2, Signal transducer and activator of transcription 1 (Mus musculus, UniProt P42225); assay: Displacement of 5-carboxyfluorescein-GpYDKPHVL-NH2 from mouse recombinant His-tagged STAT1-SH2 domain expressed in Escherichia coli BL21 (DE3) by fluorescence polarization assay
T2 sequence (P42225 whole entry): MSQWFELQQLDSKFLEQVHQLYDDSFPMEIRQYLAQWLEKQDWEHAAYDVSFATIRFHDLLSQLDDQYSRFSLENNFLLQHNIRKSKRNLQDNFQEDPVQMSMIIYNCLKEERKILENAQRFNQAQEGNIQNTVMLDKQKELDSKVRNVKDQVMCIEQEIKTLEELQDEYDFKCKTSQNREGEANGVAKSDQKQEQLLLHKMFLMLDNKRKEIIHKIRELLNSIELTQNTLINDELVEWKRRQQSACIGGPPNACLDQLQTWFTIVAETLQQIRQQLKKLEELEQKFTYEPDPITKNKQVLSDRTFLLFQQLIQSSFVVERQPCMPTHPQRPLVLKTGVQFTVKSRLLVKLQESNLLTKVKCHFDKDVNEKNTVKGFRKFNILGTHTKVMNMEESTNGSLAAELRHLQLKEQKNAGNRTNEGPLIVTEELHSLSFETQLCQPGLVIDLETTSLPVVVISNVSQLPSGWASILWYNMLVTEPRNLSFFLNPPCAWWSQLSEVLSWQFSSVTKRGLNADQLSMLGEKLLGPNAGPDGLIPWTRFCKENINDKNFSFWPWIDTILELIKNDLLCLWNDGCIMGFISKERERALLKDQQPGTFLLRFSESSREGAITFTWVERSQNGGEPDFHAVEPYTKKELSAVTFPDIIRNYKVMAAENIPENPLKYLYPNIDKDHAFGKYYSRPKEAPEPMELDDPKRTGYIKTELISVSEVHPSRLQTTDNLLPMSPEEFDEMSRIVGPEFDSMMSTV
In short: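 His-tagged protein expressed in BL21(DE3), Ni-column purified. STAT1 80 nM incubated with serial inhibitor concentrations 60 min at 30 °C in 50 mM NaCl, 10 mM HEPES, 1 mM EDTA, 0.1% NP-40; 15 min equilibration at room temperature; 10 nM final probe added, 30 min room temperature, then FP read.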

DU-145 = assay: Antiproliferative activity against human DU145 cells assessed as suppression of cell viability at 50 uM after 24 hrs by CyQuant cell viability assay; assay type: functional
In short: (§2)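 Cancer cells (human breast MDA-MB-231, pancreatic Panc-1, prostate DU-145) treated with a range of inhibitor concentrations, 30–50 μM, for 24 h. Growth and viability read by CyQuant cell proliferation/viability assay.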

MDA-MB-468 (human) = assay: Antiproliferative activity against human MDA-MB-468 cells assessed as suppression of cell viability at 50 uM after 24 hrs by CyQuant cell viability assay
HL-60 = assay: Antiproliferative activity against human HL60 cells assessed as suppression of cell viability after 24 hrs by CyQuant cell viability assay; assay type: functional, cell-based; details: HL-60, 24 h
In short: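 Cells incubated 24 h with a range of inhibitor concentrations; HL-60 cells (no aberrant STAT3 signalling) run as control alongside DU145, Panc-1, NIH3T3/vSrc and breast cancer lines. Viability/growth read by CyQuant assay.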

Caco-2 = assay: Apparent permeability across apical to basolateral side in human Caco2 cells at 10 uM at pH 7.4 after 90 mins by LC/MS analysis; assay type: ADME, cell-based; details: caco-2, pH 7.4, […]
NIH3T3 = assay: Antiproliferative activity against mouse NIH/3T3 cells assessed as suppression of cell viability at 50 uM after 24 hrs by CyQuant cell viability assay; assay type: functional
PANC-1 = assay: Antiproliferative activity against human PANC1 cells assessed as suppression of cell viability at 50 uM after 24 hrs by CyQuant cell viability assay; assay type: functional; in short: as §2
[7] = Metabolic stability in human Caco2 cells at 10 uM at pH 7.4 after 90 mins by LC/MS analysis; assay type: ADME, cell-based; details: Caco-2 cells, read-out: Stability
In short: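 Caco-2 monolayers grown on PET membrane inserts (1.0 µm pore) at 75,000 cells/cm² and used on day 25, fully polarized and differentiated. Compound at 10 μM final, non-gradient pH 7.4/7.4, 90 min. Samples analysed by narrow-window mass-extraction LC/QTof-MS for parent-compound peak areas. Percent recovered or transported calculated relative to the initial dosing concentration.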

| SMILES | IC50 [1] | Ki [2] | also measured |
| --- | --- | --- | --- |
| COC(=O)c1cccc(-c2cc(NC(=O)[C@H](CC(C)C)NC(=O)[C@H](Cc3ccc(OP(=O)(O)O)cc3)NC(=O)c3ccc(C#N)cc3)cc(C(=O)NCc3ccccc3)c2)c1 | 66 µM | 23 µM | – |
| CC(C)C[C@H](NC(=O)[C@H](Cc1ccc(OP(=O)(O)O)cc1)NC(=O)c1ccc(C#N)cc1)C(=O)Nc1ccc(C(=O)NCc2ccccc2)c(-c2cccc(C(N)=O)c2)c1 | 62 µM | 15 µM | – |
| CC(C)C[C@H](NC(=O)[C@H](Cc1ccc(OP(=O)(O)O)cc1)NC(=O)c1ccc(C#N)cc1)C(=O)Nc1ccc(C(=O)NCc2ccccc2)c(-c2ccc(C#N)cc2)c1 | 33 µM | 11 µM | – |
| CC(C)C[C@H](NC(=O)[C@H](Cc1ccc(OP(=O)(O)O)cc1)NC(=O)c1ccc(C#N)cc1)C(=O)Nc1cc(C(=O)NCc2ccccc2)cc(-c2ccc(C#N)cc2)c1 | 60 µM | 36 µM | – |
| CC(C)C[C@H](NC(=O)[C@H](Cc1ccc(OP(=O)(O)O)cc1)NC(=O)c1ccc(C#N)cc1)C(=O)Nc1ccc(C(=O)NCc2ccccc2)c(-c2cccc(C#N)c2)c1 | 64 µM | 13 µM | – |
| CC(C)C[C@H](NC(=O)[C@H](Cc1ccc(OP(=O)(O)O)cc1)NC(=O)c1ccc(C#N)cc1)C(=O)Nc1cc(C(=O)NCc2ccccc2)cc(-c2ccc(C(N)=O)cc2)c1 | 5 µM | 9 µM | inhibition [3]: 50%; Activity [4]: Active; Kd [5]: 0.205 µM; Ki [6]: 16.5 µM |
| CC(C)C[C@H](NC(=O)[C@H](Cc1ccc(OP(=O)(O)O)cc1)NC(=O)c1ccc(C#N)cc1)C(=O)Nc1ccc(C(=O)NCc2ccccc2)c(-c2ccc(C(N)=O)cc2)c1 | 73.1 µM | 5 µM | Activity (DU-145): 50%; inhibition [3]: > 80%; Activity [4]: Active; Kd [5]: 0.9 µM; Activity (MDA-MB-468 (human)): 50%; IC50 (HL-60): > 200 µM; Papp (Caco-2): < 0.5 ×10⁻⁶ cm/s; Activity (NIH3T3): 50%; Activity (PANC-1): 50%; Ki [6]: 6.3 µM |
| CC(C)C[C@H](NC(=O)[C@H](Cc1ccc(O)cc1)NC(=O)c1ccc(C#N)cc1)C(=O)Nc1ccc(C(=O)NCc2ccccc2)c(-c2ccc(C(N)=O)cc2)c1 | 103 µM | – | remaining at […], 10 µM [7]: 52%; Activity [3]: Active; Activity [4]: Active; Kd [5]: 12 µM; Papp (Caco-2): > 0.5 ×10⁻⁶ cm/s |
| CC(C)C[C@H](NC(=O)[C@H](Cc1ccc(O)cc1)NC(=O)c1ccc(C#N)cc1)C(=O)Nc1cc(C(=O)NCc2ccccc2)cc(-c2ccc(C(N)=O)cc2)c1 | 190 µM | – | remaining at […], 10 µM [7]: 36%; Activity [3]: inactive; Activity [4]: inactive; Kd [5]: 17 µM; Papp (Caco-2): > 0.5 ×10⁻⁶ cm/s |
| COC(=O)c1cccc(-c2cc(NC(=O)[C@H](CC(C)C)NC(=O)[C@H](Cc3ccc(OP(=O)(O)O)cc3)NC(=O)c3ccc(C#N)cc3)ccc2C(=O)NCc2ccccc2)c1 | 40 µM | 10 µM | – |
| COC(=O)c1ccc(-c2cc(NC(=O)[C@H](CC(C)C)NC(=O)[C@H](Cc3ccc(OP(=O)(O)O)cc3)NC(=O)c3ccc(C#N)cc3)cc(C(=O)NCc3ccccc3)c2)cc1 | 112 µM | 25 µM | – |
| CC(C)C[C@H](NC(=O)[C@H](Cc1ccc(OP(=O)(O)O)cc1)NC(=O)c1ccc(C#N)cc1)C(=O)Nc1cc(C(=O)NCc2ccccc2)cc(-c2cccc(C(N)=O)c2)c1 | 188 µM | 38 µM | – |
| CC(C)C[C@H](NC(=O)[C@H](Cc1ccc(OP(=O)(O)O)cc1)NC(=O)c1ccc(C#N)cc1)C(=O)Nc1cc(C(=O)NCc2ccccc2)cc(-c2cccc(C#N)c2)c1 | 92 µM | 18 µM | – |
| COC(=O)c1ccc(-c2cc(NC(=O)[C@H](CC(C)C)NC(=O)[C@H](Cc3ccc(OP(=O)(O)O)cc3)NC(=O)c3ccc(C#N)cc3)ccc2C(=O)NCc2ccccc2)cc1 | > 200 µM | 26 µM | – |
